Residue numbers refer to the chain shown, from its start.
Columns and labels:
Assay in all cases: two-electrode voltage clamp, Xenopus oocytes
Format in all cases: cell-based
[1] = molecular target: T1, 5-HT3A receptor (homomeric) (Homo sapiens, UniProt P46098, Y148A)
T1 sequence (P46098 24-478 Y148A): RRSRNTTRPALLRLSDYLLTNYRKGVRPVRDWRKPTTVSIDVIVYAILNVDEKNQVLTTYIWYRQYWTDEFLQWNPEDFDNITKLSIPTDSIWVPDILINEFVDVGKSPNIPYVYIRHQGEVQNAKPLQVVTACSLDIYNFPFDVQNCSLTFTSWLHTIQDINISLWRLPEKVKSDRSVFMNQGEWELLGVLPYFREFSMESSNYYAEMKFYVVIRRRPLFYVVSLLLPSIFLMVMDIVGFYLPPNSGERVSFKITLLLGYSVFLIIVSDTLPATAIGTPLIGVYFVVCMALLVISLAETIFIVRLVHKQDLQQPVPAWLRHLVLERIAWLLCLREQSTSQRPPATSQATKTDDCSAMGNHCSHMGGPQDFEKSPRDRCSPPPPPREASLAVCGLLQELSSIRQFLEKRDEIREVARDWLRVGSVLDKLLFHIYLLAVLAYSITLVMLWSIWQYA

[2] = molecular target: T2, 5-HT3AB receptor (Homo sapiens, UniProt O95264+P46098, O95264:E122Q/O95264:Y146A)
T2 sequence (P46098 24-478): T1 sequence (P46098 24-478 Y148A) with A125Y
T2 sequence (O95264 22-441 E122Q/Y146A): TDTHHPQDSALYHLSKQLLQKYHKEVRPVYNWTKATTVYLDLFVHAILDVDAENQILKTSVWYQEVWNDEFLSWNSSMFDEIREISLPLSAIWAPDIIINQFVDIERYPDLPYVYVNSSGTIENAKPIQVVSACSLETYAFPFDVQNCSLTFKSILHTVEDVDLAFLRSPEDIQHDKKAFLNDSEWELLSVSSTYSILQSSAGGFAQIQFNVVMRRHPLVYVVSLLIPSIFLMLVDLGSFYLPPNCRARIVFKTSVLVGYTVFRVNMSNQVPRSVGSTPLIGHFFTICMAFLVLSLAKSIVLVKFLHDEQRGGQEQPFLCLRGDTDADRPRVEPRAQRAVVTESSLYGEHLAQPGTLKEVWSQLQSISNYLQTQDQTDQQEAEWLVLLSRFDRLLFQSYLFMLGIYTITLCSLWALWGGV
Summary of the method: (§1)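 Human 5-HT3A and 5-HT3B subunits with point mutations were used. Defolliculated stage V–VI Xenopus oocytes were injected with 5–25 ng mRNA and incubated 24–72 h at 18 °C. Recordings were at 22–25 °C, holding at −60 mV. Agonist in Ca2+-free ND96 (pH 7.5) was applied for 15 s, then washed 116 s.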

[3] = molecular target: T3, 5-HT3AB receptor (Homo sapiens, UniProt O95264+P46098, O95264:E122Q/P46098:E124Q)
T3 sequence (P46098 24-478 E124Q): T1 sequence (P46098 24-478 Y148A) with E101Q, A125Y
T3 sequence (O95264 22-441 E122Q): T2 sequence (O95264 22-441 E122Q/Y146A) with A125Y
Summary of the method: as §1

[4] = molecular target: T4, 5-HT3AB receptor (Homo sapiens, UniProt O95264+P46098, P46098:E124Q)
T4 sequence (P46098 24-478 E124Q): T1 sequence (P46098 24-478 Y148A) with E101Q, A125Y
T4 sequence (O95264 22-441): T2 sequence (O95264 22-441 E122Q/Y146A) with Q101E, A125Y
Summary of the method: as §1

[5] = molecular target: T5, 5-HT3AB receptor (Homo sapiens, UniProt O95264+P46098, P46098:Y148A)
T5 sequence (P46098 24-478 Y148A): T1 sequence (P46098 24-478 Y148A)
T5 sequence (O95264 22-441): T2 sequence (O95264 22-441 E122Q/Y146A) with Q101E, A125Y
Summary of the method: as §1

[6] = molecular target: T6, 5-HT3AB receptor (Homo sapiens, UniProt O95264+P46098, O95264:E122A)
T6 sequence (P46098 24-478): T1 sequence (P46098 24-478 Y148A) with A125Y
T6 sequence (O95264 22-441 E122A): T2 sequence (O95264 22-441 E122Q/Y146A) with Q101A, A125Y
Summary of the method: as §1

[7] = molecular target: T7, 5-HT3AB receptor (Homo sapiens, UniProt O95264+P46098, O95264:E122Q)
T7 sequence (P46098 24-478): T1 sequence (P46098 24-478 Y148A) with A125Y
T7 sequence (O95264 22-441 E122Q): T2 sequence (O95264 22-441 E122Q/Y146A) with A125Y
Summary of the method: as §1

[8] = molecular target: T8, 5-HT3AB receptor (Homo sapiens, UniProt O95264+P46098, O95264:Y146A)
T8 sequence (P46098 24-478): T1 sequence (P46098 24-478 Y148A) with A125Y
T8 sequence (O95264 22-441 Y146A): T2 sequence (O95264 22-441 E122Q/Y146A) with Q101E
Summary of the method: as §1

N=C(N)NC(=N)Nc1cccc(Cl)c1 [mCPBG]
EC50 [1]: 24.7 ± 0.9 µM | EC50 [2]: 3.5 ± 0.1 µM | EC50 [3]: 2.4 ± 0.4 µM | EC50 [4]: 3 ± 0.7 µM | EC50 [5]: 11.2 ± 0.6 µM | EC50 [6]: 2.4 ± 0.1 µM | EC50 [7]: 2.3 ± 0.1 µM | EC50 [8]: 4.3 ± 0.3 µM

Reference: PMC4312754 (Neuropharmacology, 2014)
